Test results published in ChEMBL document CHEMBL1649165, “Activity profile in vitro of micafungin against Spanish clinical isolates of common and emerging species of yeasts and molds” (2009).
Converted amounts (≈) assume the structure as drawn.

What was measured:
Type in all cases: functional
[1] = system: Lewia infectoria; assay: Antimicrobial activity against Alternaria infectoria by broth microdilution method
In short: (§1)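 Clinical mould isolates, tested by broth microdilution using the AFST-EUCAST reference method for filamentous fungi. For echinocandins, the endpoint was the minimum effective concentration: the lowest drug concentration giving aberrant hyphal growth, read with an inverted microscope.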

[2] = system: Beauveria bassiana; assay: Antimicrobial activity against Beauveria bassiana by broth microdilution method; in short: as §1
[3] = system: Pichia norvegensis; assay: Antimicrobial activity against Candida norvegensis by broth microdilution method
In short: (§2)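 Clinical isolates from human patients, tested by broth microdilution using the AFST-EUCAST reference procedure for fermentative yeasts. The MIC was read per that reference method.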

[4] = system: Lecythophora hoffmannii; assay: Antimicrobial activity against Lecythophora hoffmannii by broth microdilution method; details: Coniochaeta hoffmannii
In short: (§3)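 Filamentous fungus clinical isolates tested by the AFST-EUCAST reference broth microdilution method for moulds. For echinocandins, the endpoint was the minimum effective concentration: the lowest drug concentration giving aberrant hyphal growth, read with an inverted microscope.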

[5] = system: Cladosporium; assay: Antimicrobial activity against Cladosporium spp. by broth microdilution method; in short: as §1
[6] = system: Candida parapsilosis; assay: Antimicrobial activity against Candida parapsilosis by broth microdilution method; details: Lodderomyces parapsilosis; in short: as §2
[7] = system: Kluyveromyces marxianus; assay: Antimicrobial activity against Candida kefyr by broth microdilution method; in short: as §2
[8] = system: Trichosporon jirovecii; assay: Antimicrobial activity against Trichosporon jirovecii by broth microdilution method; details: Cutaneotrichosporon jirovecii
In short: (§4)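 Nonfermentative yeast clinical isolates (Rhodotorula, Trichosporon) tested by broth microdilution. The EUCAST yeast recommendations were followed strictly, with one minor modification to improve growth. MIC was read as the endpoint.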

[9] = system: Saccharomyces cerevisiae; assay: Antimicrobial activity against Saccharomyces cerevisiae by broth microdilution method
[10] = system: Torulaspora delbrueckii; assay: Antimicrobial activity against Candida coliculosa by broth microdilution method; in short: as §2
[11] = system: Neurospora sitophila; assay: Antimicrobial activity against Chrysonilia sitophila by broth microdilution method; in short: as §1
[12] = system: Scopulariopsis brevicaulis; assay: Antimicrobial activity against Scopulariopsis brevicaulis by broth microdilution method; in short: as §3
[13] = system: Fusarium proliferatum; assay: Antimicrobial activity against Fusarium proliferatum by broth microdilution method; in short: as §1
[14] = system: Rhodotorula mucilaginosa; assay: Antimicrobial activity against Rhodotorula mucilaginosa by broth microdilution method; in short: as §4
[15] = system: Cunninghamella bertholletiae; assay: Antimicrobial activity against Cunninghamella bertholletiae by broth microdilution method; in short: as §1
[16] = system: Exophiala dermatitidis; assay: Antimicrobial activity against Exophiala dermatitidis by broth microdilution method
[17] = system: Fusarium verticillioides; assay: Antimicrobial activity against Fusarium verticillioides by broth microdilution method; in short: as §3
[18] = system: Kazachstania pintolopesii; assay: Antimicrobial activity against Candida pintolopesii by broth microdilution method; details: Arxiozyma pintolopesii; in short: as §2
[19] = system: Trichosporon dermatis; assay: Antimicrobial activity against Trichosporon dermatis by broth microdilution method; details: Cutaneotrichosporon dermatis; in short: as §4
[20] = system: Meyerozyma guilliermondii; assay: Antimicrobial activity against Candida guilliermondii by broth microdilution method; in short: as §2
[21] = system: Aspergillus fumigatus; assay: Antimicrobial activity against Aspergillus fumigatus by broth microdilution method; in short: as §1
[22] = system: Paecilomyces variotii; assay: Antimicrobial activity against Paecilomyces variotii by broth microdilution method; in short: as §3
[23] = system: Wickerhamomyces anomalus; assay: Antimicrobial activity against Candida pelliculosa by broth microdilution method; details: Hansenula anomala; in short: as §2
[24] = system: Cladophialophora bantiana; assay: Antimicrobial activity against Cladophialophora bantiana by broth microdilution method; in short: as §1
[25] = system: Rhodotorula glutinis; assay: Antimicrobial activity against Rhodotorula glutinis by broth microdilution method; in short: as §4
[26] = system: Scytalidium hyalinum; assay: Antimicrobial activity against Scytalidium hyalinum by broth microdilution method; details: Neoscytalidium hyalinum; in short: as §3
[27] = system: Candida albicans; assay: Antimicrobial activity against Candida albicans by broth microdilution method; in short: as §2
[28] = Antimicrobial activity against Rhizopus microsporus by broth microdilution method; in short: as §3
[29] = system: Fusarium reticulatum; assay: Antimicrobial activity against Fusarium reticulatum by broth microdilution method; in short: as §3
[30] = system: Alternaria alternata; assay: Antimicrobial activity against Alternaria alternata by broth microdilution method; in short: as §1
[31] = system: Trichosporon asahii; assay: Antimicrobial activity against Trichosporon asahii by broth microdilution method; in short: as §4
[32] = system: Rhizomucor; assay: Antimicrobial activity against Rhizomucor spp.by broth microdilution method; in short: as §3
[33] = system: Fusarium oxysporum; assay: Antimicrobial activity against Fusarium oxysporum by broth microdilution method; in short: as §1
[34] = system: Aspergillus terreus; assay: Antimicrobial activity against Aspergillus terreus by broth microdilution method; in short: as §1
[35] = system: Trichosporon domesticum; assay: Antimicrobial activity against Trichosporon mycotoxinivorans by broth microdilution method; details: Apiotrichum domesticum
In short: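 Spanish human clinical isolates were tested as nonfermentative yeasts by broth microdilution. The method strictly followed the EUCAST recommendations, with a minor modification to improve growth, and the read-out was the MIC.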

[36] = Antimicrobial activity against Hormographiella aspergillata by broth microdilution method; details: Coprinopsis cinerea; in short: as §3
[37] = system: Paecilomyces lilacinus; assay: Antimicrobial activity against Paecilomyces lilacinus by broth microdilution method; details: Purpureocillium lilacinum; in short: as §3
[38] = system: Candida orthopsilosis; assay: Antimicrobial activity against Candida orthopsilosis by broth microdilution method; details: Lodderomyces orthopsilosis; in short: as §2
[39] = system: Candida metapsilosis; assay: Antimicrobial activity against Candida metapsilosis by broth microdilution method; details: Lodderomyces metapsilosis; in short: as §2
[40] = system: [Candida] intermedia; assay: Antimicrobial activity against Candida intermedia by broth microdilution method; details: Sungouiella intermedia; in short: as §2
[41] = system: Scedosporium apiospermum; assay: Antimicrobial activity against Scedosporium apiospermum by broth microdilution method; in short: as §3
[42] = system: Aspergillus sclerotiorum; assay: Antimicrobial activity against Aspergillus sclerotiorum by broth microdilution method; in short: as §1
[43] = system: Aspergillus ustus; assay: Antimicrobial activity against Aspergillus ustus by broth microdilution method; in short: as §1
[44] = system: Fennellia nivea; assay: Antimicrobial activity against Aspergillus niveus by broth microdilution method; in short: as §1
[45] = system: Lomentospora prolificans; assay: Antimicrobial activity against Scedosporium prolificans by broth microdilution method; in short: as §3

Work on `C[C@@H](c1ncncc1F)[C@](O)(Cn1cncn1)c1ccc(F)cc1F` [VORICONAZOLE] yielded an MIC50 [1] of 2 µg/mL (≈ 5.73 µM), an MIC90 [1] greater than 8 µg/mL and an MIC50 [2] of 4 µg/mL (≈ 11.5 µM). It also gave an MIC90 [2] greater than 8 µg/mL, an MIC50 [3] of 0.12 µg/mL (≈ 0.344 µM) and an MIC90 [3] greater than 8 µg/mL. For the same compound, the MIC50 [4] was 0.06 µg/mL (≈ 0.172 µM), the MIC90 [4] was greater than 8 µg/mL and the MIC50 [5] was 0.06 µg/mL (≈ 0.172 µM). The MIC90 [5] was greater than 8 µg/mL, the MIC50 [6] was 0.02 µg/mL (≈ 0.0573 µM) and the MIC90 [6] was 0.02 µg/mL (≈ 0.0573 µM). It also gave an MIC50 [7] of 0.02 µg/mL (≈ 0.0573 µM), an MIC90 [7] of 0.02 µg/mL (≈ 0.0573 µM) and an MIC50 [8] of 0.5 µg/mL (≈ 1.43 µM). For the same compound, the MIC90 [8] was greater than 8 µg/mL, the MIC50 [9] was 0.06 µg/mL (≈ 0.172 µM) and the MIC90 [9] was 0.5 µg/mL (≈ 1.43 µM). For the same compound, the MIC50 [10] was 0.12 µg/mL (≈ 0.344 µM), the MIC90 [10] was greater than 8 µg/mL and the MIC50 [11] was 4 µg/mL (≈ 11.5 µM). It also gave an MIC90 [11] greater than 8 µg/mL, an MIC50 [12] of 4 µg/mL (≈ 11.5 µM) and an MIC90 [12] greater than 8 µg/mL. The MIC50 [13] was 8 µg/mL (≈ 22.9 µM), the MIC90 [13] was 8 µg/mL (≈ 22.9 µM) and the MIC50 [14] was 4 µg/mL (≈ 11.5 µM). It also gave an MIC90 [14] greater than 8 µg/mL, an MIC50 [15] greater than 8 µg/mL and an MIC90 [15] greater than 8 µg/mL. The MIC50 [16] was 0.06 µg/mL (≈ 0.172 µM), the MIC90 [16] was greater than 8 µg/mL and the MIC50 [17] was 8 µg/mL (≈ 22.9 µM). The MIC90 [17] was greater than 8 µg/mL, the MIC50 [18] was 0.12 µg/mL (≈ 0.344 µM) and the MIC90 [18] was greater than 8 µg/mL. For the same compound, the MIC50 [19] was 0.5 µg/mL (≈ 1.43 µM), the MIC90 [19] was greater than 8 µg/mL and the MIC50 [20] was 0.12 µg/mL (≈ 0.344 µM). The MIC90 [20] was greater than 8 µg/mL, the MIC50 [21] was 0.5 µg/mL (≈ 1.43 µM) and the MIC90 [21] was 1 µg/mL (≈ 2.86 µM). The MIC50 [22] was 1 µg/mL (≈ 2.86 µM), the MIC90 [22] was greater than 8 µg/mL and the MIC50 [23] was 0.12 µg/mL (≈ 0.344 µM). For the same compound, the MIC90 [23] was greater than 8 µg/mL, the MIC50 [24] was 0.06 µg/mL (≈ 0.172 µM) and the MIC90 [24] was greater than 8 µg/mL. The MIC50 [25] was 0.5 µg/mL (≈ 1.43 µM), the MIC90 [25] was greater than 8 µg/mL and the MIC50 [26] was 0.06 µg/mL (≈ 0.172 µM). It also gave an MIC90 [26] greater than 8 µg/mL, an MIC50 [27] of 0.02 µg/mL (≈ 0.0573 µM) and an MIC90 [27] of 0.02 µg/mL (≈ 0.0573 µM). For the same compound, the MIC50 [28] was greater than 8 µg/mL, the MIC90 [28] was greater than 8 µg/mL and the MIC50 [29] was 4 µg/mL (≈ 11.5 µM). The MIC90 [29] was greater than 8 µg/mL, the MIC50 [30] was 4 µg/mL (≈ 11.5 µM) and the MIC90 [30] was greater than 8 µg/mL. The MIC50 [31] was 0.25 µg/mL (≈ 0.716 µM), the MIC90 [31] was greater than 8 µg/mL and the MIC50 [32] was greater than 8 µg/mL. It also gave an MIC90 [32] greater than 8 µg/mL, an MIC50 [33] of 4 µg/mL (≈ 11.5 µM) and an MIC90 [33] greater than 8 µg/mL. For the same compound, the MIC50 [34] was 1 µg/mL (≈ 2.86 µM), the MIC90 [34] was 2 µg/mL (≈ 5.73 µM) and the MIC50 [35] was 0.5 µg/mL (≈ 1.43 µM). For the same compound, the MIC90 [35] was greater than 8 µg/mL, the MIC50 [36] was 4 µg/mL (≈ 11.5 µM) and the MIC90 [36] was greater than 8 µg/mL. It also gave an MIC50 [37] of 0.5 µg/mL (≈ 1.43 µM), an MIC90 [37] greater than 8 µg/mL and an MIC50 [38] of 0.12 µg/mL (≈ 0.344 µM). The MIC90 [38] was greater than 8 µg/mL, the MIC50 [39] was 0.12 µg/mL (≈ 0.344 µM) and the MIC90 [39] was greater than 8 µg/mL. The MIC50 [40] was 0.12 µg/mL (≈ 0.344 µM), the MIC90 [40] was greater than 8 µg/mL and the MIC50 [41] was 0.5 µg/mL (≈ 1.43 µM). It also gave an MIC90 [41] of 2 µg/mL (≈ 5.73 µM), an MIC50 [42] of 0.25 µg/mL (≈ 0.716 µM) and an MIC90 [42] greater than 8 µg/mL. The MIC50 [43] was 0.25 µg/mL (≈ 0.716 µM), the MIC90 [43] was greater than 8 µg/mL and the MIC50 [44] was 0.25 µg/mL (≈ 0.716 µM). It also gave an MIC90 [44] greater than 8 µg/mL, an MIC50 [45] greater than 8 µg/mL and an MIC90 [45] greater than 8 µg/mL.
